Experimental data as given in ChEMBL document CHEMBL1127642, “Potent, selective, and systemically-available inhibitors of acyl-coenzyme A:cholesterol acyl transferase (ACAT)” (J Med Chem, 1994).
The source made the active and inactive calls. The calls are words filed in the database; no cut-off is given here.

What was measured:
[1] = biological target: T1, Sterol O-acyltransferase 1 (Rattus norvegicus, UniProt O70536); assay: In vitro potency was determined using Acyl coenzyme A:cholesterol acyltransferase in liver microsomes from rats; set-up: species or system Microsome
T1 sequence (O70536 whole entry): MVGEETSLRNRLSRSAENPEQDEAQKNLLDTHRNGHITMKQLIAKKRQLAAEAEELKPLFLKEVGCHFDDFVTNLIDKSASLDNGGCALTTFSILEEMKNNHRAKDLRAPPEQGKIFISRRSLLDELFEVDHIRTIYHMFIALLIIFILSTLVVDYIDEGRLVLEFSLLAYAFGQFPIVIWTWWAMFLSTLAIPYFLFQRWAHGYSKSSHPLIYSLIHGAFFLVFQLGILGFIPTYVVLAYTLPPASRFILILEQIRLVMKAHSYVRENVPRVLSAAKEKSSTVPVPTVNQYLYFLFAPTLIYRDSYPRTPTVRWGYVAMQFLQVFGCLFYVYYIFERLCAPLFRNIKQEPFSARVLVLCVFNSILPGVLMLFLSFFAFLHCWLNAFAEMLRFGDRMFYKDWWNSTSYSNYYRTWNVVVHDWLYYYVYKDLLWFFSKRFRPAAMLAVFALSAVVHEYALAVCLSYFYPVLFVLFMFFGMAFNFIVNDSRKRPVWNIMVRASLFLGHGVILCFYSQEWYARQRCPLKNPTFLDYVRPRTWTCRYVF
Outline: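 Enzyme source was liver microsomes prepared from chow-fed Sprague-Dawley rats, assayed for ACAT activity by the Billheimer method. IC50 was determined.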

Oryctolagus cuniculus = assay: Evaluation for the plasma cholesterol lowering in rabbits at the dose 5 mg/kg; type: functional, organism-based; set-up: dose 5 mg/kg
Outline: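 Cholesterol-fed New Zealand White rabbits: diet with 0.4% cholesterol and 5% peanut oil for 4 weeks, drug given over the final 3 weeks at a single dose of 5 mg/kg. Read-out is total plasma cholesterol (mg/dL) against untreated controls, mean ± standard deviation, n = 5 per group.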

Cricetinae gen. sp. = assay: Effects on cholesterol absorption in hamsters; type: functional, organism-based; conditions: Cricetulus griseus
Outline: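 Cholesterol-fed hamsters received radiolabeled cholesterol in a liquid diet together with the drug, and untreated controls were included. Animals were sacrificed 24 h later. Absorption inhibition was estimated from plasma and liver radioactivity relative to controls. Dose-response studies gave ED50, and chow-fed hamsters were also tested.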

[2] = biological target: T2, 3-hydroxy-3-methylglutaryl-coenzyme A reductase (Rattus norvegicus) (UniProt P51639); assay: Dose required for 50 percent inhibition of 3-Hydroxy-3-methylglutaryl coenzyme A reductase in vitro in rats at 100 uM; No effect
T2 sequence (whole entry): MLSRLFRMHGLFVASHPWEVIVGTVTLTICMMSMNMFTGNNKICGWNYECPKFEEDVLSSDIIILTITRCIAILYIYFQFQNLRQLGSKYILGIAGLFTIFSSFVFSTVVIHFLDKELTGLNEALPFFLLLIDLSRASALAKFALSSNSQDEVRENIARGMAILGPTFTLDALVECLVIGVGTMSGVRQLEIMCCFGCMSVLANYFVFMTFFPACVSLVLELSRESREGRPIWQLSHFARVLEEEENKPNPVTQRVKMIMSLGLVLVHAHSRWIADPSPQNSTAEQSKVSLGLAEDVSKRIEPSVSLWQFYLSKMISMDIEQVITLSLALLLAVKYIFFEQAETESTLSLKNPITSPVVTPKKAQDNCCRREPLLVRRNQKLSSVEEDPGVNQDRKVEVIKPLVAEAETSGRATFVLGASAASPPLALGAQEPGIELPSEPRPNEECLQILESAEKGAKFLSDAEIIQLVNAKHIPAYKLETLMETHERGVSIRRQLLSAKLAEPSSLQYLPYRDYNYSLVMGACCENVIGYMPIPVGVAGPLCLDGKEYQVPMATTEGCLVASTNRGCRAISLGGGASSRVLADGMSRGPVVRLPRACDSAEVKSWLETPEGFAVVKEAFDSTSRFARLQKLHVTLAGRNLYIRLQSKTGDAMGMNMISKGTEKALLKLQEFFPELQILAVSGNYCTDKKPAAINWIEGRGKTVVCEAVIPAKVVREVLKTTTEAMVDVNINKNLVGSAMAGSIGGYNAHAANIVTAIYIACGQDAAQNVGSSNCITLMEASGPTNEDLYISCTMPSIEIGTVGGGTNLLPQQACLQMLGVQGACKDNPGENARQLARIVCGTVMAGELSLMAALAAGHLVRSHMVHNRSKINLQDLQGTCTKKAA

[3] = biological target: T3, Sterol O-acyltransferase 1 (Rattus norvegicus) (UniProt O70536); conditions: 0.135 uM
T3 sequence (whole entry): T1 sequence (O70536 whole entry)

[4] = Dose required for 50 percent inhibition of lecithin cholesterol acyl transferase in vitro in rats at 30 uM; No effect
[5] = Dose required for 50 percent inhibition of rat Pancreatic cholesterol esterase in vitro No effect at 300 uM
[6] = Dose required for 50 percent inhibition of lecithin cholesterol acyl transferase in vitro in rats at 300 uM; No effect
[7] = biological target: T4, Bile salt-activated lipase (Bos taurus) (UniProt P30122); assay: Dose required for 50 percent inhibition of Pancreatic cholesterol esterase in vitro in rats at 300 uM; No effect
T4 sequence (whole entry): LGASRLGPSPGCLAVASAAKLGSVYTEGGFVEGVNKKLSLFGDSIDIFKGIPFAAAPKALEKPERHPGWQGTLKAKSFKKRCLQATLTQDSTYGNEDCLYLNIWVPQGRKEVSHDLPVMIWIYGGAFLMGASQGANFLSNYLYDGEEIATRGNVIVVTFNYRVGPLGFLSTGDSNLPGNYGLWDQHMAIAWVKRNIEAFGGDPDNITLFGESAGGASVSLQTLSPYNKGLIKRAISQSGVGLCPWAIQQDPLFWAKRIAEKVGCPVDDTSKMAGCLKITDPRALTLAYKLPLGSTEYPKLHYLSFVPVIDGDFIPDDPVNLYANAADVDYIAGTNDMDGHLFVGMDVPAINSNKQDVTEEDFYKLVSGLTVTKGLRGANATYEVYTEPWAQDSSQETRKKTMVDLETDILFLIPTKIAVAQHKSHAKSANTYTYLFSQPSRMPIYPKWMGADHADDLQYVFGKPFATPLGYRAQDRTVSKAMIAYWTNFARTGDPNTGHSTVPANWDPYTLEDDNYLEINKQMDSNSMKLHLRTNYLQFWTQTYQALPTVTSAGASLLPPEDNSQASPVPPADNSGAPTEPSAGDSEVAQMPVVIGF

Row | SMILES | IC50 [1] | Level (Oryctolagus cuniculus) | Absorption (Cricetinae gen. sp.) | inhibition [2] | inhibition [3] | inhibition [4] | inhibition [5] | inhibition [6] | inhibition [7]
1 | CCCCCCCC[C@@H](SCCCCCC)C(=O)Nc1c(SC)ccc2ncccc12 | 750 nM |  |  |  |  |  |  |  | 
2 | CCCCCCCCC(SCCCCCC)C(=O)Nc1c(SC)cc(C)nc1SC (single isomer, unassigned) | 160 nM |  |  |  |  |  |  |  | 
3 | CCCCCCCC[C@H](SCCCCCC)C(=O)Nc1c(SC)ccc2ncccc12 | 135 nM | 123 mg/dL | 0.24 mg/kg | inactive | 50% | inactive |  |  | 
4 | CCCCCCCC[C@H](SCCCCCC)C(=O)Nc1c(SC)cc(C)nc1SC | 22 nM | 98 mg/dL | 0.009 mg/kg |  |  |  | inactive | inactive | inactive
